# Source: PubChem (Johns Hopkins Ion Channel Center)
# MrgX1 PAM = allosterically activates human MrgX1 receptor signaling; Q96LB2; MrgX1-HEK293, Fluo-4 calcium flux, FDSS; stronger effect = higher value; B-score at 10 µM; 310,000 compounds, 0.63% hits;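 active means plate-corrected calcium response at least 3 library SD above typical, normal starting fluorescence, not activating the receptor alone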;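 further: compound read alongside a low EC10 to EC30 dose of BAM8-22 agonist; peak minus trough fluorescence over baseline measured at the second addition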
# Target sequence (Q96LB2 whole entry, looked up): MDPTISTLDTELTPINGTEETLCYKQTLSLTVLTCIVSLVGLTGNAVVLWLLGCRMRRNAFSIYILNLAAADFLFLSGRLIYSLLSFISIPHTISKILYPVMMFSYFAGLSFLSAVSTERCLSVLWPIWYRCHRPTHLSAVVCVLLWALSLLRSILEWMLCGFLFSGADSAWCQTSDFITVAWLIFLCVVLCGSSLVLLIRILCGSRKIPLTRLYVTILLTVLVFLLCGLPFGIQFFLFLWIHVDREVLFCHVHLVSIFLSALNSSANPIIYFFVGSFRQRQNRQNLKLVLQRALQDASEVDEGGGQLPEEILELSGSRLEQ
# RGS4 block = human RGS4 inhibition; 310,000 compounds, 0.45% hits; B-score at 10 µM; HEK293 M3R/RGS4 inducible, Fluo-4 calcium flux; stronger effect = higher value; triggered by carbachol at its EC20; P49798; AID 463165;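 active means B-score, a plate-corrected calcium signal, over three deviations above library mean, with baseline fluorescence within five deviations of library mean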;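 further: RGS4 expression induced by doxycycline in cells with stable M3 receptor; B-score is computed from the integrated fluorescence ratio over baseline after carbachol; higher B-score means a larger calcium signal and so more RGS4 inhibition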
# Target sequence (P49798 whole entry, looked up): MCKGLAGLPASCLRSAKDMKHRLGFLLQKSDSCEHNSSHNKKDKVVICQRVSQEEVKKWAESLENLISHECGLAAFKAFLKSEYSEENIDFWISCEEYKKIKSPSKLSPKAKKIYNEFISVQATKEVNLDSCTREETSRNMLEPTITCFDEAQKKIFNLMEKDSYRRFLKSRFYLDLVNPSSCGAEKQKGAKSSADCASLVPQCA
# MrgX1 antagonist = blocks BAM8-22 activation of human MrgX1 receptor. Q96LB2. MRGX1-HEK293 calcium flux, Fluo-4, BAM8-22 antagonism; stronger effect = lower value. B-score at 10 µM. 310,000 compounds, 1.3% hits. AID 588676;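 active means calcium-response B-score plate-corrected more than 3 library SD below zero, starting fluorescence within 5 deviations, no agonist response on first addition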;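 further: peak minus trough fluorescence over baseline after final BAM8-22 challenge near maximal dose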
# MrgX1 ag = agonists of human MrgX1 receptor | MrgX1-HEK293 cells, Fluo-4 calcium fluorescence, agonist mode; stronger effect = higher value | B-score at 10 µM | 310,000 compounds, 0.44% hits;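 active means calcium response B-score plate-corrected fluorescence ratio at least 3 library SD, with starting fluorescence B-score inside 5 SD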
#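 System: HEK293 cells stably expressing human MrgX1 receptor; Dosing: test compound in the initial addition of three; Schedule: overnight plating, then 30 min 37 °C plus 30 min room-temperature dye loading; Detection: kinetic calcium dye fluorescence, Fluo-4 NW; Controls: per-plate positive and negative controls for Z′ factor.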
# RGS4 pot = RGS4 potentiation or activation. HEK293 M3R/inducible RGS4, carbachol calcium flux Fluo4; stronger effect = lower value. B-score at 10 µM. 310,000 compounds, 0.92% hits. AID 463111;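 active means B-score of the integrated calcium signal more than 4 SD below the library mean, with starting fluorescence not abnormally high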;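 further: negative B-score means reduced calcium response which marks RGS4 activation or potentiation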
#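 Assay system: HEK293 FlpIn-TREx cells, stable M3R, doxycycline-inducible RGS4 / Probe or stimulus: carbachol, ECmax concentration / Times: overnight RGS4 induction, 30 min dye load 37 °C, 20 min compound RT / Signal: kinetic calcium fluorescence imaging with Fluo4-AM dye, 2 µM / Measure: Agonist-evoked peak-minus-minimum fluorescence over baseline, integrated ratio, B score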
# MrgX1 antag conf = confirmation of human MrgX1 receptor antagonists. shares compounds with MrgX1 antagonist. MrgX1-HEK293, BAM8-22 calcium flux, Fluo-4; stronger effect = lower value. remaining BAM8-22 calcium response % of control (stronger effect = lower value), % at 10 µM. 2,300 compounds, 19% hits. AID 602420;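 active means remaining agonist calcium response no higher than 100% minus 3 SD of agonist-only control wells, with starting fluorescence near control levels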;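 further: agonist BAM8-22 given at a near maximal EC90 to ECmax level; peak minus minimum fluorescence divided by baseline after agonist addition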
# HEK293 Ca flux = MrgX1 antagonist counter-screen hit in parental HEK293 cells | shares compounds with MrgX1 antagonist | Fluo-4 calcium fluorescence, FDSS | fluorescence ratio F(max-min)/F0 at 10 µM | 4,000 compounds, 2% hits;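 active means duplicate-averaged calcium fluorescence ratio at least three times the standard deviation of buffer wells, a nonspecific response in parental cells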
# HEK293 Ca counter = MrgX1 allosteric activator counter-screen hit in parental HEK293 cells. parental HEK293 calcium flux, Fluo-4 fluorescence ratio; stronger effect = higher value. fluorescence ratio F(max-min)/F0 at 10 µM. 4,000 compounds, 0.4% hits. shares compounds with MrgX1 antagonist;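 active means calcium fluorescence ratio, averaged over duplicates, at least 3 SD of the buffer-well ratio, meaning a nonspecific response in receptor-free cells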;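 further: untransfected parental HEK293 lacking MrgX1 used as counterscreen for MrgX1 allosteric activators; fluorescence change taken during the second addition on a kinetic imager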
# HEK293 Ca cntr2 = counter-screen for MrgX1 activators: effect in parental HEK293 cells | shares compounds with MrgX1 antagonist | Fluo-4 calcium fluorescence (FDSS); stronger effect = higher value | fluorescence ratio F(max-min)/F0 at 10 µM | 4,000 compounds, 8.7% hits | AID 624115;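 active means calcium fluorescence ratio at least three times the spread of buffer wells, meaning a non-specific response in parental cells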
# Numbers without * were called inactive; i = inactive; · = not tested or not shown. This is a sample that favours compounds with a hit; in the whole collection about 3.5% have one here.
SMILES,MrgX1 PAM,RGS4 block,MrgX1 antagonist,MrgX1 ag,RGS4 pot,MrgX1 antag conf,HEK293 Ca flux,HEK293 Ca counter,HEK293 Ca cntr2
CCN1CCN(C(=O)C2CCN(Cc3cc(Cl)ccc3O)CC2)CC1,i,i,-7.7*,i,i,i,i,i,i
CC(C)c1ccc(NC(=O)C2CC(=O)N(C(C)C)C2)cc1 (centres undefined),i,i,-9*,i,i,i,i,i,i
COc1ccc(NC(=O)c2cccnc2N2CCCC2)cc1,i,i,-8.6*,i,i,i,i,i,47*
CCc1ccc(C2c3[nH]c4ccccc4c3CCN2C(=O)c2cc[n+]([O-])cc2)cc1 (centres undefined),i,i,i,i,i,·,·,·,·
S=C(NCc1cccnc1)Nc1cccc(Cl)c1,i,i,i,i,i,·,·,·,·
C(=C\c1ccccc1)/CN1CCN(c2ncnc3c2oc2ccccc23)CC1,i,i,-7.3*,i,i,47%*,i,i,i
CCC(=O)N(CCc1ccccc1)Cc1cc2ccc(OC)cc2[nH]c1=O,i,i,i,i,i,·,·,·,·
CC1CCCCN1C(=O)CCNC(=O)Cn1cnc2ccccc2c1=O (centres undefined),i,i,i,i,i,·,·,·,·
CN(c1ccccc1)S(=O)(=O)c1ccc(NC(=O)c2nc(S(C)(=O)=O)ncc2Cl)cc1,i,i,-5.7*,i,i,i,i,i,i
N#Cc1c2n(cnc1=O)CCCCC2,i,i,-4.9*,i,i,i,i,i,i
O=C(NC(=S)NNC(=O)c1ccccc1O)c1ccc([N+](=O)[O-])cc1,i,i,i,i,i,·,·,·,·
COc1ccc(OC)c(Nc2nc3nonc3nc2N2CCCC(C)C2)c1 (centres undefined),i,i,-5.5*,i,i,i,i,i,i
Cc1ccc(N(CC(=O)N2CCN(C3CCCCC3)CC2)S(=O)(=O)c2cccnc2)cc1,i,·,-8.8*,i,·,i,i,i,i
N#Cc1c(N)n(-c2ccccc2)c(=O)c2cc([N+](=O)[O-])ccc12,i,i,i,i,i,·,·,·,·
O=C(COC(=O)c1cnccn1)NCCc1ccc(Cl)cc1Cl,i,i,-5.9*,i,i,i,i,i,i
CCCc1cc(-c2[nH]ncc2-c2ccc(C(=O)OCC)o2)c(O)cc1O,i,i,i,i,i,·,·,·,·
O=C(COc1ccc(Br)cc1)NCCNC(=O)c1ccncc1,i,i,i,i,i,·,·,·,·
O=C(NCc1ccc(Cl)cc1Cl)C1CCN(S(=O)(=O)c2ccc3c(c2)OCCCO3)CC1,i,i,-7.1*,i,i,i,i,i,i
O=C1CCN(S(=O)(=O)c2ccc(Cl)cc2)CCN1,i,i,-4.6*,i,i,84%*,i,i,i
CCCCC(=O)Nc1ccc(C(=O)N(CC)c2ccccc2C)cc1,i,i,-7*,i,i,i,i,i,i
CC(C)(O)P(=O)(O)CCc1ccccc1,i,i,i,i,i,·,·,·,·
CCn1cc(/C=C/C(=O)Nc2c(C)nn(Cc3ccccc3)c2C)cn1,i,i,i,i,i,·,·,·,·
